Source: PubChem BioAssay (Broad Institute)
PDI turbidity: inhibitors of human PDI, primary screen, biochemical, turbidity, single point, plate reader; Protein disulfide-isomerase (Homo sapiens), P07237; PDI insulin aggregation turbidity, A650, 90 min; inhibition, % at 10 µM; hit rate 0.052% among 350,000; AID 588391, 2011;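 active = mean inhibition across replicates of 30% or more, whatever share of single replicates reach that level; inconclusive = mean inhibition below 30% while every single replicate reaches 30%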
ERp5 inh: inhibitors of ERp5-driven insulin aggregation, primary screen, biochemical, turbidity, absorbance 650 nm, single point. Protein disulfide-isomerase A6 (Homo sapiens), Q15084. 90 min. inhibition, % at 9.99 µM. hit rate 0.05% among 350,000. AID 651711, 2012;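 active = mean replicate inhibition above about 25%, with every replicate also reaching it, limit read from the data, passing the limit was not always enough; inconclusive = only one of those two criteria met; inactive = neither criterion met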
Target sequence (Q15084 whole entry, looked up): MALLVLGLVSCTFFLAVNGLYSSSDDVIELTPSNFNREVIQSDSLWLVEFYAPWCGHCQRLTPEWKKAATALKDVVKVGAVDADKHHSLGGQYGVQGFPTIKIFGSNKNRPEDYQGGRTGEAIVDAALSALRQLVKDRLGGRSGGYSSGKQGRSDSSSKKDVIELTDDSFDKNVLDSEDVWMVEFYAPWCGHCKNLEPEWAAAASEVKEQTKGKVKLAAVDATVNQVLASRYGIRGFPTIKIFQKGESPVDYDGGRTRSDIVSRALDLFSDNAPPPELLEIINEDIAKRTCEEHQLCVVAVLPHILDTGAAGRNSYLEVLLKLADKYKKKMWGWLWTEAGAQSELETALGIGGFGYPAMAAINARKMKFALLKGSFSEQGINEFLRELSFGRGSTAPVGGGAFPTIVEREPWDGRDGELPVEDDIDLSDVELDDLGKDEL
FN deposit inh: inhibitors of fibronectin matrix deposition, primary screen, AH1F cells, Alexa488-fibronectin fluorescence, plate reader. AH1F fibroblasts, overnight. hit rate 0.086% among 350,000. inhibition, % at 12.6 µM;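 active = mean inhibition across replicates of 30% or more, regardless of how many single replicates reach that level; inconclusive = mean under 30% yet at least half of replicates reach 30%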;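 note: positive control wells lacked labelled fibronectin entirely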
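Material: AH1F fibroblast monolayer depositing Alexa488-labelled fibronectin into matrix | Input: 10000 AH1F cells/well | Medium: DMEM plus 2% serum, read in PBS | Reagent: Alexa488-fibronectin, 24 nM final in well | Compound dosing: One dose per compound, pinned | Schedule: 1 h adhesion, overnight exposure | Measured by: Fluorescence at 485 nm excitation, 525 nm emission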
Env fusion inh: inhibitors of HIV-1 Env-driven cell-cell fusion, primary screen, HeLa-JRFL effector, CEM21 target cells, luciferase; inhibition, % at 12.3 µM; hit rate 1.1% among 360,000; AID 651610, 2012;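 active = mean replicate inhibition score of at least 50 and every replicate individually at or above 50; inconclusive = only one of the two criteria met; inactive = mean below 50 and not all replicates reaching 50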;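 note: 0% = plate neutral controls and 100% = maraviroc near 300 nM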
PvdQ acylase: P. aeruginosa PvdQ acylase inhibitors, primary screen, biochemical, fluorescence, plate reader and imaging, single point; AID 488965, 2010; inhibition, % at 10 µM; hit rate 0.063% among 340,000; purified PvdQ acylase; in the data active = inhibition above about 30%, passing the limit was not always enough; inconclusive = no clear call, values can overlap the other calls;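 note: 0% = vehicle neutral wells and 100% = reference inhibitor wells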
rRNA inh HTS: reduced GFP signal of wild-type E. coli, primary screen, bacterial rRNA inhibitor project, GFP/RFP fluorescence, OD600, single point. E. coli WT GFP vs humanized-ribosome RFP mutants, 24 h; hits give low values; DMSO median 0, no signal -100. hit rate 1.6% among 350,000. GFP signal change (wild-type ribosome), % (test concentration not listed);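 active = significant combined selectivity score with lowered wild-type GFP, culture density cut under 30%, mutant RFP and density less affected; inactive = any of these conditions unmet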
HepG2 tox: cytotoxicity in HepG2 cells, dose response, cytotoxicity control, cell-based, CellTiter-Glo luminescence, cherry-pick, set 4. shares compounds with rRNA inh HTS. HepG2 viability, ATP luminescence, 72 h. activity change, negative = cytotoxicity, unspecified at 26 µM. 30 tested, under 10 active. AID 743480, 2014;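 active = compounds whose fitted half-maximal signal-loss concentration is at most twice their highest valid dose; inconclusive = flat curve with 30 to 70% signal loss, or poor fit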
AID977621: growth inhibition of wild-type GFP E. coli, dose response, H69 mutant RFP, cherry-pick; E. coli wild-type GFP strain growth, fluorescence, 24 h; AID 977621, 2014; activity change, negative = inhibition at 50 µM; 1,900 tested, under 10 active; shares compounds with rRNA inh HTS;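 active = Wild-type ribosome reporter drop at least double the humanized mutant ribosome reporter drop, growth loss under a set limit; inconclusive = no clear call, values can overlap the other calls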;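 note: wild-type GFP and H69 mutant RFP strains grown together 50/50 in each well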
AID977628: E. coli growth inhibition, wild-type GFP versus h24 humanized RFP strain, dose response, h24 mutant RFP vs wild-type GFP, cherry-pick; shares compounds with rRNA inh HTS; activity change, negative = inhibition at 50 µM; E. coli WT GFP strain growth, fluorescence, 24 h; 1,900 tested, under 10 active;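 active = compound lowering the normal-ribosome reporter at least twice as much as the humanized-ribosome reporter, growth loss under a set limit; inconclusive = no clear call, values can overlap the other calls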;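 note: wild-type GFP and h24 humanized RFP strains co-cultured 1 to 1 per well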
Starred values were filed as active, the others as inactive; ? = inconclusive; . = no result shown; ! = repeats disagree; [ ] = dose if it differs, or a comment. The list is not random: actives were taken first. Their share in the collection is about 2.2%.

SMILES	PDI turbidity	ERp5 inh	FN deposit inh	Env fusion inh	PvdQ acylase	rRNA inh HTS	AID977621	AID977628	others
Cc1cc(C)c(C#N)c(N2CCN(c3ccccc3)CC2)n1	-4.9	1.8	7.9	-4.8	-17.0	-26.4*	.	.	HepG2 tox=23.1[12 µM]
O=[N+]([O-])c1ccccc1CN1CCN(S(=O)(=O)c2ccccc2)CC1	-1.7	1.7	-5.2	-55.6	21.3	-24.8*	?	?
O=C(NCCc1ccccn1)c1cccc(S(=O)(=O)N2CCc3ccccc32)c1	-2.2	0.3	.	7.2	-16.8	-18.1*	.	?
COc1cc(/C=C/C(=O)c2ccc(F)cc2)cc(OC)c1OC	2.9	-0.5	.	-8.3	-9.8	-4.7	.	.
COc1ccc(C2CN=NC23CCc2ccccc2C3=O)cc1 (stereo unspecified)	6.9	-4.3	-4.9	-0.1	-10.0	-20.4*	1.1	.
Cc1cccc(-c2nsc(SCC(=O)NCC3CCCO3)n2)c1 (stereo unspecified)	4.4	3.4	-5.9	-7.6	-5.5	-21.9*	-3.06	1.95
CCc1cccc(NC(=O)CN(C)S(=O)(=O)c2cccc3cccnc23)c1	2.9	2.1	1.3	21.1	4.5	-19.6*	-7.72	-8.15
c1ccc(-c2sc3ccccc3c2-c2ccc(OCCN3CCCCC3)cc2)cc1	14.2	-5.0	0.3	12.4	-8.7	-17.0*	2.67	12.6
COc1ccc(CNC(=O)CSCc2c(F)cccc2Cl)cc1	-5.9	0.8	1.7	12.4	-10.2	-26.7*	-2.64	.
COc1cccc(CN2CC3(CN(C(C)=O)C3)c3c(n(C)c4cc(OC)ccc34)[C@H]2CO)c1	.	-7.1	.	.	.	0.5	.	.
Cc1onc(-c2c(F)cccc2Cl)c1C(=O)c1ccccc1O	7.1	2.5	8.8	1.4	6.3	-41.7*	-10.5	?
Cc1ccc(Nc2cc(C(=O)NCCCN3CCOCC3)c3ccccc3n2)cc1C	-10.5	2.8	0.9	-6.7	6.3	-21.9*	.	?
O=C(Nc1ccn(Cc2ccc(Cl)cc2)n1)c1ccccc1	-4.2	-12.6	-5.5	-12.0	6.3	-24.5*	-1.21	-9.67
CCCNC(=O)N1[C@@H](CO)[C@@H](c2ccccc2)C12CN(CCC(F)(F)F)C2	.	0.0	-6.6	.	.	0.9	.	.
COCc1cc(=O)n2[nH]cc(-c3ccccc3)c2n1	-7.1	-0.6	3.8	-28.9	-8.1	-38.9	.	.
O=C(Nc1ccccc1F)N1CCCCN2[C@H](CO)[C@H](c3ccc(C#Cc4cccnc4)cc3)[C@H]2C1	.	-0.5	.	.	.	-9.1	.	.
C=CCn1c(C)cc(C(=O)COC(=O)CNC(=O)c2ccccc2)c1C	-7.1	-4.5	2.6	10.5	-6.2	-23.9*	-7.82	.
Cc1ccc(NS(=O)(=O)c2ccc3c(c2)CCC(=O)N3)cc1C	2.6	6.5	-5.8	5.6	-9.7	-22.8*!	-3.43	?
CCCCCc1nnc(NC(=O)C2COc3ccccc3O2)s1 (stereo unspecified)	10.6	-1.8	-1.9	-11.6	-3.1	-20.0*	3.69	-11.1
CC(C)(C)N1C(=O)[C@H]2[C@@H](c3ccc(Br)cc3)N3C(=O)N(c4cccc(Br)c4)C(=O)[C@@]3(Cc3ccccc3)[C@H]2C1=O	-3.5	.	.	.	-9.4	.	.	.
COc1ccc(-n2ccnc2SCC(=O)NCc2ccccc2)c(OC)c1	2.3	6.0	1.7	-5.0	-10.7	-24.9*	5.42	.
N#C[C@H]1[C@H](c2ccccc2-c2cccc(F)c2)[C@@H](CO)N1C(=O)NC1CCCCC1	.	1.3	7.6	.	.	-15.8	.	.
OC[C@@H]1[C@H](c2ccc(-c3ccncc3)cc2)[C@@H]2CN(Cc3ccccn3)CCCCN12	.	-2.4	.	.	.	3.8	.	.
COc1ccccc1NC(=O)N(C)C[C@@H]1OCc2ccccc2-c2c(n(C)c3ccccc23)C(=O)N([C@@H](C)CO)C[C@@H]1C	.	-1.4	-8.7	.	.	-1.2	.	.
CCOc1ccccc1N1CCN(Cc2cn[nH]c2-c2ccc(F)cc2)CC1	-3.8	0.3	-5.9	15.4	5.8	-19.3*	-22.3	.
SMILES	PDI turbidity	ERp5 inh	FN deposit inh	Env fusion inh	PvdQ acylase	rRNA inh HTS	AID977621	AID977628	others
O=C(Cn1c(CO)nc2ccccc21)NCCc1ccc(F)cc1	-5.8	7.7	-0.2	-4.3	1.8	-18.5*	?	.
C[C@@H]1CN([C@H](C)CO)C(=O)c2cc(-c3ccc(F)cc3)cnc2O[C@@H]1CN(C)Cc1cncnc1	.	-2.2	4.8	-112.7[16.7 µM]	.	0.3	.	.
Cc1ccc(S(=O)(=O)Nc2ccc3c(c2)C(=O)N([C@H](C)CO)C[C@@H](C)[C@@H](CN(C)C(=O)NC2CCCCC2)OCCCC[C@@H](C)O3)cc1	.	-5.6	.	-43.6[16.7 µM]	.	-0.3	.	.
COCCn1c(SCc2nc3ccccc3s2)nc2ccccc21	-7.8	1.4	.	.	-1.2	-19.4*	-11.4	.
CCN(CC)CCn1c2ccccc2c2nc3ccc([N+](=O)[O-])cc3cc21	-7.6	-0.1	-5.3	-183.3	-8.2	-24.9*	.	.	HepG2 tox=3.03
COc1ccc2c3c([nH]c2c1)[C@H](CO)N(C(=O)C1CCCCC1)CC31CCN(S(C)(=O)=O)CC1	.	4.7	.	.	.	2.1	.	.
Cc1ccc(S(=O)(=O)N(C(=O)c2ccncc2)c2ccc(OC(=O)c3ccncc3)cc2)c(C)c1	5.9	-1.8	5.5	1.0	-7.4	-18.3*	1.94	0.875
COc1ccccc1-c1noc(CCCC(=O)NC2CCCC2)n1	-4.9	0.1	4.0	6.2	9.0	5.8	.	.
O=S(=O)(c1ccc(F)cc1)N1CC[C@@H]2[C@H](CO)Nc3ccc(C#CC4CC4)cc3[C@@H]21	.	.	-6.1	.	.	2.4	.	.
C[C@@H]1CN([C@@H](C)CO)C(=O)c2cc(-c3cccnc3)cnc2O[C@@H]1CN(C)Cc1ccccc1	.	.	-13.7	-13.1[16.7 µM]	.	5.0	.	.
C#CCSc1nnc(-c2ccc([N+](=O)[O-])cc2)o1	-1.5	-1.2	1.8	-13.4	13.9	3.8	.	.
O=C(c1ccccc1)C1Oc2ccccc2C2CC(c3cccs3)=NN12 (stereo unspecified)	-9.1	7.2	-4.7	-23.7	2.4	-21.0*	-0.115	-5.88
C[C@@H]1CN([C@H](C)CO)C(=O)c2cc(NC(=O)C3CCCCC3)ccc2O[C@@H](C)CCCCO[C@@H]1CN(C)Cc1ccc(C(F)(F)F)cc1	.	.	.	13.0[16.7 µM]	.	-5.2	.	.
